# From ChEMBL document CHEMBL2331445, “Chemical, biochemical and microbiological properties of a brominated nitrovinylfuran with broad-spectrum antibacterial activity” (Bioorg Med Chem, 2013)
# Activity calls are given as the source filed them. No cut-off for these calls is given here.
# Assays:
# Escherichia coli [1] = conditions: at 10 µM
# [2] = biological target: UDP-N-acetylglucosamine 1-carboxyvinyltransferase (Escherichia coli K-12, UniProt P0A749, C115D); assay: Inhibition of Escherichia coli MurA C115D mutant expressed in Escherichia coli BL21(lambdaDE3) using UNAG and PEP as substrate incubated for 10 mins prior to PEP addition measured after 60 mins by spectrophotometric analysis
# [3] = Inhibition of Pseudomonas aeruginosa MurA expressed in Escherichia coli BL21(lambdaDE3) using UNAG and PEP as substrate incubated for 10 mins prior to PEP addition measured after 60 mins by spectrophotometric analysis
# MeWo = assay: Cytotoxicity against human MeWo cells after 72 hrs by crystal violet staining method; assay type: ADME, cell-based
# Dengue virus = conditions: at 50 µM
# CAPAN-1 = assay: Cytotoxicity against human Capan1 cells after 72 hrs by crystal violet staining method; assay type: ADME, cell-based; conditions: CAPAN-1, 72 h
# Calu-6 = assay: Cytotoxicity against human Calu6 cells after 72 hrs by crystal violet staining method; assay type: ADME, cell-based; conditions: Calu-6, 72 h
# Escherichia coli [4] = assay: microbe, parasite or virus in culture; assay type: functional; conditions: ATCC 25922
# [5] = Inhibition of Staphylococcus aureus MurA2 expressed in Escherichia coli BL21(lambdaDE3) using UNAG and PEP as substrate incubated for 10 mins prior to PEP addition measured after 60 mins by spectrophotometric analysis
# [6] = Cytotoxicity against human SW707 cells after 72 hrs by crystal violet staining method; assay type: ADME, cell-based; conditions: SW707, 72 h
# Staphylococcus aureus [7] = assay: microbe, parasite or virus in culture; assay type: functional; conditions: ATCC 25923
# Ca-Ski = assay: Cytotoxicity against human CaSki cells after 72 hrs by crystal violet staining method; assay type: ADME, cell-based
# HaCaT = assay: Cytotoxicity against human HaCaT cells after 72 hrs by crystal violet staining method; assay type: ADME, cell-based
# A-431 = assay: Cytotoxicity against human A431 cells after 72 hrs by crystal violet staining method; assay type: ADME, cell-based; conditions: A-431, 72 h
# [8] = Induction of GSH-adduct formation in citrate buffer at100 uM by RP-LC/MS analysis; conditions: 100 µM
# Staphylococcus aureus [9] = assay: microbe, parasite or virus in culture; assay type: functional; conditions: NCTC 10442
# [10] = biological target: Methionine aminopeptidase 2 (Homo sapiens) (UniProt P50579); conditions: at 10 µM
# [11] = biological target: UDP-N-acetylglucosamine 1-carboxyvinyltransferase (Escherichia coli K-12, UniProt P0A749); assay: Inhibition of Escherichia coli MurA expressed in Escherichia coli BL21(lambdaDE3) using UNAG and PEP as substrate incubated for 10 mins prior to PEP addition measured after 60 mins by spectrophotometric analysis
# [12] = biological target: Prothrombin (Homo sapiens) (UniProt P00734); conditions: at 25 µM
# [13] = Induction of GSSG formation in citrate buffer at 100 uM by RP-LC/MS analysis
# Pseudomonas aeruginosa = assay: microbe, parasite or virus in culture; assay type: functional; conditions: ATCC 27853
# [14] = Cytotoxicity against human Flow 2002 cells after 72 hrs by crystal violet staining method; assay type: ADME, cell-based; conditions: Flow 2002, 72 h
# [15] = biological target: Methionine aminopeptidase 1 (Homo sapiens) (UniProt P53582); conditions: at 10 µM
# [16] = biological target: UDP-N-acetylglucosamine 1-carboxyvinyltransferase (Escherichia coli K-12) (UniProt P0A749); conditions: 200 nM
# [17] = biological target: UDP-N-acetylglucosamine 1-carboxyvinyltransferase (Escherichia coli K-12) (UniProt P0A749); conditions: 100 nM
# [18] = system: UDP-N-acetylglucosamine 1-carboxyvinyltransferase (Escherichia coli K-12), P0A749 [C115D]; assay: Inhibition of Escherichia coli MurA C115D mutant expressed in Escherichia coli BL21(lambdaDE3) using UNAG and PEP as substrate at 50 to 500 uM incubated for 30 mins by 2,2'-dithiopyridine based spectrophotometric analysis
# Summary of the method: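 MurA (wild-type or C115D) was incubated with test compound at an equimolar ratio or 10-fold excess in 50 mM Tris pH 7.8 at room temperature for 30 min. 2,2'-Dithiodipyridine was then added in 0.5 M citrate pH 4 with 6 M urea for 30 min and quenched with 4% TFA. 2-Thiopyridone was measured by HPLC at 342 nm against a compound-free control.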
# Sequence of UDP-N-acetylglucosamine 1-carboxyvinyltransferase (Escherichia coli K-12, UniProt P0A749, C115D) (P0A749 whole entry C115D): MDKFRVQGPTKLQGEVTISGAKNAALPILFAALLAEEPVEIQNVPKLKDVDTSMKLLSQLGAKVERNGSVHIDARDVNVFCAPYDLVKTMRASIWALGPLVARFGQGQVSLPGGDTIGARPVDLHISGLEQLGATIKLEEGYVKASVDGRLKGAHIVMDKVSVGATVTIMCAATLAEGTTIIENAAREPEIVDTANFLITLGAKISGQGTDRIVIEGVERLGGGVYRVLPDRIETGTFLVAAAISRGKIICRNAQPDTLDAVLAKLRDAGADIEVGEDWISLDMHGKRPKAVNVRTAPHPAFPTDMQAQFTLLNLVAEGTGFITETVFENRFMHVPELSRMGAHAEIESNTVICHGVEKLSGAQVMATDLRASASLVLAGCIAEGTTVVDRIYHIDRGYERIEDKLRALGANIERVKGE
# Sequence of Methionine aminopeptidase 2 (Homo sapiens) (P50579 2-478 limits assumed): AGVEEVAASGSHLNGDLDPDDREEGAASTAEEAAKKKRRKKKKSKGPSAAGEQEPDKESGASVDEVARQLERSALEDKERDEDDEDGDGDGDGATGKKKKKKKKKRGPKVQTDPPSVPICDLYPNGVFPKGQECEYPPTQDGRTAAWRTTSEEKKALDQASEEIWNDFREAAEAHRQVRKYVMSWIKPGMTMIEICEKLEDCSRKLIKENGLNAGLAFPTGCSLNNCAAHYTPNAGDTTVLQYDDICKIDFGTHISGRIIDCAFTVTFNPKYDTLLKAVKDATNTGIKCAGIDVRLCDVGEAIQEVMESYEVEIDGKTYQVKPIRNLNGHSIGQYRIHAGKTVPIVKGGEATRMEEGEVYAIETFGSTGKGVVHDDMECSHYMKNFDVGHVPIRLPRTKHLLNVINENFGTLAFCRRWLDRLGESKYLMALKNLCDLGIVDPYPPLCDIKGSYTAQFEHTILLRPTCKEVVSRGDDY
# Sequence of UDP-N-acetylglucosamine 1-carboxyvinyltransferase (Escherichia coli K-12, UniProt P0A749) (P0A749 whole entry): as the sequence (P0A749 whole entry C115D) above, with D115C counted along it
# Sequence of UDP-N-acetylglucosamine 1-carboxyvinyltransferase (Escherichia coli K-12) (P0A749 whole entry): as the sequence (P0A749 whole entry C115D) above, with D115C counted along it
# Sequence of UDP-N-acetylglucosamine 1-carboxyvinyltransferase (Escherichia coli K-12), P0A749 [C115D] (P0A749 whole entry C115D): as the sequence (P0A749 whole entry C115D) above
Structure (SMILES),inhibition (Escherichia coli [1]),IC50 ([3]; read-out: IC50) [µM],IC50 (MeWo) [µM],inhibition (Dengue virus),IC50 (CAPAN-1) [µM],IC50 (Calu-6) [µM],MIC (Escherichia coli [4]) [µg/mL],IC50 ([5]; read-out: IC50) [µM],IC50 [6] [µM],MIC (Staphylococcus aureus [7]) [µg/mL],IC50 (Ca-Ski) [µM],IC50 (HaCaT) [µM],IC50 (A-431) [µM],MIC (Staphylococcus aureus [9]) [µg/mL],inhibition [10],inhibition [12],MIC (Pseudomonas aeruginosa) [µg/mL],IC50 [14] [µM],inhibition [15],IC50 [2],other results
O=[N+]([O-])CBr [BROMO(NITRO)METHANE],85%,4,40,inactive,69,23,1,6.2,73,2,99,25,38,2,22%,inactive,0.5,14,inactive,–,IC50 ([2]; read-out: IC50): 7.8 µM; Activity [8]: Active; IC50 ([11]; read-out: IC50): 4.6 µM; Activity [13]: Not Active
C=C1C(=O)O[C@@H]2/C=C(\CO)CC/C=C(\C)C[C@H](OC(=O)C(=C)[C@H](O)CO)[C@@H]12 [CNICIN],inactive,10.3,≥ 100,inactive,93,44,> 32,20.4,≥ 100,> 32,≥ 100,80,27,> 32,9%,inactive,> 32,82,inactive,Not Active,–
C[C@@H]1O[C@@H]1P(=O)(O)O [FOSFOMYCIN],inactive,10.5,≥ 100,inactive,≥ 100,≥ 100,2,1.1,≥ 100,4,≥ 100,≥ 100,≥ 100,4,inactive,inactive,1,≥ 100,inactive,Not Active,inhibition [16]: inactive; inhibition [17]: tde; inhibition [18]: inactive; IC50 ([11]; read-out: IC50): 0.1 µM
C[N+](=O)[O-] [NITROMETHANE],inactive,–,≥ 100,inactive,≥ 100,≥ 100,32,–,≥ 100,8,≥ 100,≥ 100,≥ 100,> 32,inactive,inactive,8,≥ 100,inactive,Not Active,IC50 [3]: Not Active; IC50 [5]: Not Active; IC50 [11]: Not Active
